Laboratory results reported in ChEMBL document CHEMBL3046951, “Volatile constituents from the leaves of Callicarpa japonica Thunb. and their antibacterial activities” (2004).

Assays:
Vibrio parahaemolyticus [1] = assay: Antimicrobial activity against Vibrio parahaemolyticus ATCC 33844 assessed as growth inhibition rate at 3.64 mg/l after 72 hr by spectrophotometry; assay type: functional; settings: ATCC 33844, 72 h, read-out: GI
Bacillus cereus [2] = assay: Antimicrobial activity against Bacillus cereus ATCC 11778 assessed as growth inhibition rate at 3.64 mg/l after 72 hr by spectrophotometry; assay type: functional; settings: ATCC 11778, 72 h, read-out: GI
Summary of the method: (§1)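 Pure volatile compounds (purity >95%; one at 90%) were tested against B. cereus ATCC 11778. The strain was grown at 30 °C in nutrient broth for 24 h, then subcultured for 18 h. Optical density was read in a Bioscreen C every 24 h for 72 h, with 10% Tween 80 as the control.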

Escherichia coli [3] = assay: Antimicrobial activity against Escherichia coli O157:H7 ATCC 43894 assessed as growth inhibition rate at 3.64 mg/l after 72 hr by spectrophotometry; assay type: functional; settings: O157:H7 ATCC 43894, 72 h, read-out: GI
Salmonella typhimurium [4] = assay: Antimicrobial activity against Salmonella enterica subsp. enterica serovar Typhimurium ATCC 14028 assessed as growth inhibition rate at 3.64 mg/l after 72 hr by spectrophotometry; assay type: functional; settings: ATCC 14028, 72 h, read-out: GI
Summary of the method: (§2)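 Salmonella Typhimurium ATCC 14028 grown in nutrient broth at 30 °C, precultured 24 h, then subcultured 1:100 for 18 h before testing. Single volatile compounds (>95% pure) were added. OD was read every 24 h over 72 h in a Bioscreen C, with 10% Tween 80 as the comparison control.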

Listeria monocytogenes [5] = assay: Antimicrobial activity against Listeria monocytogenes ATCC 19111 assessed as growth inhibition rate at 3.64 mg/l after 72 hr by spectrophotometry; assay type: functional; settings: ATCC 19111, 72 h, read-out: GI
Summary of the method: (§3)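 L. monocytogenes was grown at 30 °C in tryptic soy broth, subcultured for 18 h, and exposed to pure volatile compounds (>95% purity). Growth was followed by Bioscreen C optical density every 24 h for 72 h against a 10% Tween 80 control.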

Staphylococcus aureus [6] = assay: Antimicrobial activity against Staphylococcus aureus ATCC 25923 assessed as growth inhibition rate at 3.64 mg/l after 72 hr by spectrophotometry; assay type: functional; settings: ATCC 25923, 72 h, read-out: GI
Listeria monocytogenes [7] = assay: microbe, parasite or virus in culture; settings: ATCC 19111, 72 h, read-out: GI
Staphylococcus aureus [8] = assay: microbe, parasite or virus in culture; settings: ATCC 25923, 72 h, read-out: GI
Vibrio parahaemolyticus [9] = assay: microbe, parasite or virus in culture; settings: ATCC 33844, 72 h, read-out: GI
Escherichia coli [10] = assay: microbe, parasite or virus in culture; settings: O157:H7 ATCC 43894, 72 h, read-out: GI
Salmonella typhimurium [11] = assay: microbe, parasite or virus in culture; settings: Salmonella enterica, ATCC 14028, 72 h, read-out: GI
Bacillus cereus [12] = assay: microbe, parasite or virus in culture; settings: ATCC 11778, 72 h, read-out: GI
Vibrio parahaemolyticus [13] = assay: Antimicrobial activity against Vibrio parahaemolyticus ATCC 33844 assessed as growth inhibition rate at 1.44 mg/l after 72 hr by spectrophotometry; assay type: functional; settings: ATCC 33844, 72 h, read-out: GI
Escherichia coli [14] = assay: Antimicrobial activity against Escherichia coli O157:H7 ATCC 43894 assessed as growth inhibition rate at 1.44 mg/l after 72 hr by spectrophotometry; assay type: functional; settings: O157:H7 ATCC 43894, 72 h, read-out: GI
Salmonella typhimurium [15] = assay: Antimicrobial activity against Salmonella enterica subsp. enterica serovar Typhimurium ATCC 14028 assessed as growth inhibition rate at 1.44 mg/l after 72 hr by spectrophotometry; assay type: functional; settings: ATCC 14028, 72 h, read-out: GI; summary of the method: as §2
Staphylococcus aureus [16] = assay: Antimicrobial activity against Staphylococcus aureus ATCC 25923 assessed as growth inhibition rate at 1.44 mg/l after 72 hr by spectrophotometry; assay type: functional; settings: ATCC 25923, 72 h, read-out: GI
Bacillus cereus [17] = assay: Antimicrobial activity against Bacillus cereus ATCC 11778 assessed as growth inhibition rate at 1.44 mg/l after 72 hr by spectrophotometry; assay type: functional; settings: ATCC 11778, 72 h, read-out: GI; summary of the method: as §1
Listeria monocytogenes [18] = assay: Antimicrobial activity against Listeria monocytogenes ATCC 19111 assessed as growth inhibition rate at 1.44 mg/l after 72 hr by spectrophotometry; assay type: functional; settings: ATCC 19111, 72 h, read-out: GI; summary of the method: as §3

**Q.** What does the source list for `CCc1ccco1`?
**A.** inhibition of growth at 3.64 µg/mL (Vibrio parahaemolyticus [1]): 2.3%; inhibition of growth at 3.64 µg/mL (Bacillus cereus [2]): 0%; inhibition of growth at 3.64 µg/mL (Escherichia coli [3]): 0%; inhibition of growth at 3.64 µg/mL (Salmonella typhimurium [4]): 1.6%; inhibition of growth at 3.64 µg/mL (Listeria monocytogenes [5]): 0%; inhibition of growth at 3.64 µg/mL (Staphylococcus aureus [6]): 4.3%

**Q.** With `CCO` [ALCOHOL] as the molecule, how does the inhibition of growth at 104.72 µg/mL (Listeria monocytogenes [7]) read?
**A.** 0%

**Q.** And the inhibition of growth at 104.72 µg/mL (Staphylococcus aureus [8])?
**A.** 3.2%

**Q.** And the inhibition of growth at 104.72 µg/mL (Vibrio parahaemolyticus [9])?
**A.** 3.9%

**Q.** And the inhibition of growth at 104.72 µg/mL (Escherichia coli [10])?
**A.** 2%

**Q.** What about the inhibition of growth at 104.72 µg/mL (Salmonella typhimurium [11]) of the same molecule?
**A.** 3.4%

**Q.** And the inhibition of growth at 104.72 µg/mL (Bacillus cereus [12])?
**A.** 0%

**Q.** What does the source list for `CCOC(C)=O` [ETHYL ACETATE]?
**A.** inhibition of growth at 1.44 µg/mL (Vibrio parahaemolyticus [13]): 4.5%; inhibition of growth at 1.44 µg/mL (Escherichia coli [14]): 0%; inhibition of growth at 1.44 µg/mL (Salmonella typhimurium [15]): 9.3%; inhibition of growth at 1.44 µg/mL (Staphylococcus aureus [16]): 6.6%; inhibition of growth at 1.44 µg/mL (Bacillus cereus [17]): 0%; inhibition of growth at 1.44 µg/mL (Listeria monocytogenes [18]): 0%
